Bioassay records deposited in PubChem by Broad Institute.
S100A4 MyoIIA: inhibitors of human S100A4 binding to myosin IIA peptide; hit rate 0.14% among 360,000; inhibition, % at 10.7 µM; P26447; S100A4/TAMRA-MyoIIA peptide fluorescence polarization;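 active = mean inhibition of at least 70% across replicates, with every replicate also reaching that level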
Target sequence (P26447 whole entry, looked up): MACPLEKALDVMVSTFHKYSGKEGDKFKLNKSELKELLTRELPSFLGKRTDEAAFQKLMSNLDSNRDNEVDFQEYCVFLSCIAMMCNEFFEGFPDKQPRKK
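Material: S100A4 monomer (human). Medium: Calcium-containing HEPES buffer, pH 7.2. Probe or stimulus: labelled myosin peptide probe, 5 nM. Compound dosing: one concentration per compound. Timing: polarization read 5 min after assay mix addition, stable 5–60 min. Benchmarks: DMSO as neutral control, TFP as positive control.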
F508del corr: CFTR F508del correction in bronchial cells. CFBE cells, YFP halide quenching; stimulated with forskolin plus potentiator P3; % fluorescence drop versus neutral controls. activity (quench increase), % at 7.58 µM. hit rate 0.36% among 350,000;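 active = mean added fluorescence quench of at least 8% versus neutral control, with both replicates also reaching 8%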;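 note: cells transiently co-express mutant CFTR-F508del with the halide-sensitive YFP; corrector assay measuring rescue of mutant channel to the surface after 24 h compound exposure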
dFosB act: activators of mouse delta FosB homodimer; hit rate 0.99% among 340,000; activation, % at 25 µM; purified delta FosB, TAMRA-CDK5 oligo fluorescence polarization; percent of positive-control signal above neutral wells;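 active = mean activation above about 17%, with every replicate also reaching it, limit read from the data, passing the limit was not always enough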
Target sequence (P13346 whole entry, looked up): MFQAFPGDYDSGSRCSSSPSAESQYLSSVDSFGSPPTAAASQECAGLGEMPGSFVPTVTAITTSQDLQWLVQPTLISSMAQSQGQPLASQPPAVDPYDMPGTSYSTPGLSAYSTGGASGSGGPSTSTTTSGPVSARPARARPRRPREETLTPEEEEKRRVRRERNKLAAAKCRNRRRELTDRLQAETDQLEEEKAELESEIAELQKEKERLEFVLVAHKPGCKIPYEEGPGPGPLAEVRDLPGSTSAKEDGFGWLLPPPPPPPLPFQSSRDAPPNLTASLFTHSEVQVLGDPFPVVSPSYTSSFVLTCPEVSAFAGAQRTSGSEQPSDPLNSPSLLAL
FGF22 binding: binders of recombinant human FGF22 by thermal shift. activity (Tm shift, normalised), % at 9.99 µM. hit rate 1.5% among 340,000. Q9HCT0. AID 651658. SYPRO orange fluorescence; percent of sucrose octasulfate shift, DMSO zero;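 active = mean Tm shift, scaled 0 neutral to 100 positive control, at about 1.3% or above, every replicate too, limit read from the data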
* = called active by the depositor; x = no result given; ! = a repeat was not active. Rows were chosen to be rich in hits. Some 2.2% of all compounds tested hit in one or more screens of this group.

SMILES	S100A4 MyoIIA	F508del corr	dFosB act	FGF22 binding
COc1ccccc1NC(=S)NC12CN3CN(CN(C3)C1)C2	-3	1	-3	x
CCc1ccc(Nc2ccc(C(N)=O)cc2[N+](=O)[O-])cc1	-5	-3	-2	44*
COc1ccc(CN2CCN(CC=C(C)C)C(CCO)C2)cc1Cn1cccn1 (configuration not stated)	-2	1	-2	44*
CCOc1ccccc1OCCCCCc1c(C)n[nH]c1C	x	x	-9	x
O=C(C[C@@H]1CC[C@@H](NC(=O)c2ccc(F)cc2)[C@@H](CO)O1)NCc1ccncn1	1	-2	x	0
Cc1noc(C)c1NC(=O)Nc1ccc2c(c1)CC(=O)N([C@H](C)CO)C[C@@H](C)[C@H](CN(C)S(=O)(=O)c1c(C)noc1C)O2	-3	5	x	0
CC1CN(C(=O)c2ccccc2Nc2ccc(SC(F)F)cc2)CC(C)O1 (configuration not stated)	1	2	-9	44*
COc1ccccc1-c1cnc2c(c1)C(=O)N([C@@H](C)CO)C[C@H](C)[C@@H](CN(C)Cc1cncnc1)O2	11	4	x	0
Cc1ccc(NC(=O)CN(C)S(=O)(=O)c2ccc3c(c2)n(C)c(=O)c(=O)n3C)cc1	4	0	13	0
CC(C)NC(=O)Nc1ccc2c(c1)C(=O)N([C@H](C)CO)C[C@@H](C)[C@H](CN(C)S(=O)(=O)c1ccc(F)cc1)O2	1	-4	x	0
O=C(NCCc1ccccc1)c1n[nH]c(=O)c2ccccc12	3	-5	4	43*
COc1cccc(S(=O)(=O)N2CCC3(CC2)CN(C(=O)Nc2cccc(F)c2)[C@@H](CO)c2[nH]c4cc(OC)ccc4c23)c1	2	1	x	0
CC(=O)Nc1ccccc1-c1nnn(CC(=O)Nc2ccc3c(c2)OCCO3)n1	8	-1	0	0
C[C@@H]1CCCCO[C@H](CN(C)C)[C@H](C)CN([C@@H](C)CO)C(=O)c2cc(NC(=O)C3CCCCC3)ccc2O1	x	-2	x	x
O=c1c(O)c(-c2cccs2)oc2ccc(Cl)cc12	2	53*	3	0
c1ccc2c(NCCc3c[nH]c4ccccc34)c3ccccc3nc2c1	16	3	123*	0
Cc1noc(C)c1COc1ccc(C(=O)NNC(=O)c2ccccc2)cc1	6	9.6*	4	1
CC1CC(C)(C)NC(=S)O1 (configuration not stated)	-1	2	2	43*!
CCCNC(=O)N[C@@H]1CC[C@@H](CC(=O)NC2CCC2)O[C@H]1CO	x	2	x	x
O=S(=O)(c1ccc2nnn(O)c2c1)N1CCOCC1	0	1	-4	1
CCn1c(CNc2cccc(C(F)(F)F)c2)n[nH]c1=S	-4	3	-3	43*
C[C@@]12C(=O)Nc3ccc(Br)cc3C(=O)N1[C@H]1c3cc(Cl)ccc3OC[C@@H]1[C@@H]2c1ccccc1	x	x	25*	x
COc1ccccc1-c1cc(C(F)(F)F)nc(S(=O)(=O)CCCC(=O)NCc2ccc(F)cc2)n1	0	-2	-13	1.4*
CC(C)NC(=O)N(C)C[C@H]1Oc2c(NC(=O)c3nc4ccccc4s3)cccc2C(=O)N([C@@H](C)CO)C[C@@H]1C	9	0	x	0
Cc1ccc(NC(=O)c2cccc(OCc3c(C)noc3C)c2)c(C)c1	x	x	-4	x
SMILES	S100A4 MyoIIA	F508del corr	dFosB act	FGF22 binding
Cc1cn(C2OC(COC(=O)c3ccccc3)C(O)C2Cl)c(=O)[nH]c1=O (configuration not stated)	2	-2	0	43*
O=C(CNC(=O)c1cccc(Br)c1)N/N=C/c1cccs1	-22	0	1	0
CO[C@@H](CN(C)S(=O)(=O)c1ccc(C)cc1)[C@H](C)CN([C@H](C)CO)S(=O)(=O)c1cccc(Cl)c1	4	15*	x	0
CCN=c1scc(C)n1/N=C/c1ccc(O)c(O)c1O	x	x	-11	x
OC[C@@H]1[C@@H](c2ccccc2)C2(CN(Cc3ccccc3F)C2)N1Cc1ccccc1F	8	10*	x	0
Cc1noc(C)c1NC(=O)Nc1ccc2c(c1)CC(=O)N([C@@H](C)CO)C[C@@H](C)[C@H](CN(C)Cc1ccc(Cl)c(Cl)c1)O2	0	-2	x	0
CCCN1[C@@H]2c3ccc(C4=CCCCC4)c(=O)n3C[C@@H]2[C@@H](CO)[C@@H]1C(=O)N(C)C	1	-1	x	x
COc1cc(CCC(=O)OCC(N)=O)cc(OC)c1OC	-13	1	1	43*
COc1ccc([C@H]2CC(=O)C=C(c3c(OC)cccc3OC)C2)cc1	-9	11*	3	0
COc1ccc(NC(=O)c2ccc(-c3ccc(-c4noc(C)n4)cc3C)cc2)cc1N1CCN(C)CC1	-11	-5	21*	0
COc1ccc(NC(=O)N[C@H]2CC[C@H](CC(=O)NCc3ccccn3)O[C@H]2CO)cc1	7	1	x	0
C[C@@H]1CN([C@H](C)CO)C(=O)c2cc(NC(=O)CCCCCC(=O)Nc3ccccc3N)ccc2O[C@H]1CN(C)C(=O)NC1CCCCC1	48	-2	x	0
COc1cc(OC)cc(C(=O)OCC(=O)NCc2ccc3c(c2)OCO3)c1	7	-2	4	44*
Cc1cccc(NC(=S)NC23CN4CN(CN(C4)C2)C3)c1C	-1	1	0	44*
CCCC#Cc1cnc2c(c1)C(=O)N([C@H](C)CO)C[C@H](C)[C@H](CN(C)S(=O)(=O)c1cccc(OC)c1)O2	-14	-2	x	0
COc1ccccc1OCC(=O)N/N=C1/C=C(C)CC1	2	-4	0	43*
Cc1cc(N/N=C/c2ccccc2F)nc(NCc2ccccc2)n1	0	-3	6	0
O=C(CN1CCOCC1)Nc1cccc(S(=O)(=O)N2CCCCCC2)c1	-1	1	-3	0
COc1cccc(C(=O)c2c[nH]c(C(=O)NCCCN3CCOCC3)c2)c1	6	15*	-7	43*
CC(C)n1nc(C(=O)Nc2nc3ccccc3[nH]2)c2ccccc2c1=O	-2	0	13	0
